Source: ChEMBL document CHEMBL4038305, “Benzoxaborole Antimalarial Agents. Part 5. Lead Optimization of Novel Amide Pyrazinyloxy Benzoxaboroles and Identification of a Preclinical Candidate” (J Med Chem, 2017)

Columns and labels:
Plasmodium berghei [1] = assay: Antimalarial activity against Plasmodium berghei infected in Swiss Webster mouse assessed as mouse survival rate at 100 mg/kg administered once daily via oral gavage for 4 consecutive days beginning 1 hr after infection measured on day 11 post infection relative to control; format: functional
In short: (§1)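 Mice given an intraperitoneal injection of P. berghei-infected erythrocytes taken from a previously infected animal. Oral dosing once daily for 4 consecutive days, starting 1 h after infection. Vehicle: polyethylene glycol 300/propylene glycol/water (weight ratio 55/25/20). Percent survival recorded daily from day 4 to day 20. Chloroquine 30 mg/kg and vehicle-only groups served as controls.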

Plasmodium berghei [2] = assay: Antimalarial activity against Plasmodium berghei infected in Swiss Webster mouse assessed as mouse survival rate at 33 mg/kg administered once daily via oral gavage for 4 consecutive days beginning 1 hr after infection measured on day 8 post infection relative to control; format: functional
In short: (§2)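 P. berghei-infected erythrocytes taken from a previously infected mouse were injected intraperitoneally. Oral dosing, once daily for 4 consecutive days, began 1 h after infection, in polyethylene glycol 300/propylene glycol/water (55/25/20 by weight). Chloroquine at 30 mg/kg was the positive control, with a vehicle-only group. Percent survival was recorded daily from day 4 to day 20.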

Plasmodium berghei [3] = assay: Antimalarial activity against Plasmodium berghei infected in Swiss Webster mouse assessed as mouse survival rate at 1 mg/kg administered once daily via oral gavage for 4 consecutive days beginning 1 hr after infection measured on day 4 post infection relative to control; format: functional; in short: as §1
Plasmodium berghei [4] = assay: Antimalarial activity against Plasmodium berghei infected in Swiss Webster mouse assessed as mouse survival rate at 3 mg/kg administered once daily via oral gavage for 4 consecutive days beginning 1 hr after infection measured on day 5 post infection relative to control; format: functional; in short: as §2
Plasmodium berghei [5] = assay: Antimalarial activity against Plasmodium berghei infected in Swiss Webster mouse assessed as mouse survival rate at 3 mg/kg administered once daily via oral gavage for 4 consecutive days beginning 1 hr after infection measured on day 6 post infection relative to control; format: functional; in short: as §2
Plasmodium berghei [6] = assay: Antimalarial activity against Plasmodium berghei infected in Swiss Webster mouse assessed as mouse survival rate at 100 mg/kg administered once daily via oral gavage for 4 consecutive days beginning 1 hr after infection measured on day 5 post infection relative to control; format: functional; in short: as §1
Plasmodium berghei [7] = assay: Antimalarial activity against Plasmodium berghei infected in Swiss Webster mouse assessed as mouse survival rate at 33 mg/kg administered once daily via oral gavage for 4 consecutive days beginning 1 hr after infection measured on day 5 post infection relative to control; format: functional; in short: as §2
Plasmodium berghei [8] = assay: Antimalarial activity against Plasmodium berghei infected in Swiss Webster mouse assessed as mouse survival rate at 33 mg/kg administered once daily via oral gavage for 4 consecutive days beginning 1 hr after infection measured on day 9 post infection relative to control; format: functional; in short: as §2
Plasmodium berghei [9] = assay: Antimalarial activity against Plasmodium berghei infected in Swiss Webster mouse assessed as mouse survival rate at 1 mg/kg administered once daily via oral gavage for 4 consecutive days beginning 1 hr after infection measured on day 6 post infection relative to control; format: functional; in short: as §1
Plasmodium berghei [10] = assay: Antimalarial activity against Plasmodium berghei infected in Swiss Webster mouse assessed as mouse survival rate at 1 mg/kg administered once daily via oral gavage for 4 consecutive days beginning 1 hr after infection measured on day 5 post infection relative to control; format: functional; in short: as §1
Plasmodium berghei [11] = assay: Antimalarial activity against Plasmodium berghei infected in Swiss Webster mouse assessed as mouse survival rate at 11 mg/kg administered once daily via oral gavage for 4 consecutive days beginning 1 hr after infection measured on day 6 post infection relative to control; format: functional; in short: as §2
Plasmodium berghei [12] = assay: Antimalarial activity against Plasmodium berghei infected in Swiss Webster mouse assessed as mouse survival rate at 11 mg/kg administered once daily via oral gavage for 4 consecutive days beginning 1 hr after infection measured on day 5 post infection relative to control; format: functional; in short: as §2
Plasmodium falciparum [13] = assay: Antimalarial activity against chloroquine-sensitive Plasmodium falciparum 3D7 infected in human erythrocytes assessed as reduction in [3H]-hypoxanthine incorporation preincubated for 24 hrs followed by [3H]-hypoxanthine addition measured after 24 hrs by scintillation counting method; format: functional, cell-based
In short: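 P. falciparum 3D7 cultures were exposed to the compound for 48 h, with atovaquone as the reference control. IC50 was taken from three replicates.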

Plasmodium berghei [14] = assay: Antimalarial activity against Plasmodium berghei infected in Swiss Webster mouse assessed as mouse survival rate at 100 mg/kg administered once daily via oral gavage for 4 consecutive days beginning 1 hr after infection measured on day 14 post infection relative to control; format: functional; in short: as §1
Plasmodium berghei [15] = assay: Antimalarial activity against Plasmodium berghei infected in Swiss Webster mouse assessed as mouse survival rate at 100 mg/kg administered once daily via oral gavage for 4 consecutive days beginning 1 hr after infection measured on day 8 post infection relative to control; format: functional; in short: as §1
Plasmodium berghei [16] = assay: Antimalarial activity against Plasmodium berghei infected in Swiss Webster mouse assessed as mouse survival rate at 100 mg/kg administered once daily via oral gavage for 4 consecutive days beginning 1 hr after infection measured on day 9 post infection relative to control; format: functional; in short: as §1
Plasmodium berghei [17] = assay: Antimalarial activity against Plasmodium berghei infected in Swiss Webster mouse assessed as mouse survival rate at 33 mg/kg administered once daily via oral gavage for 4 consecutive days beginning 1 hr after infection measured on day 4 post infection relative to control; format: functional; in short: as §2
Plasmodium berghei [18] = assay: Antimalarial activity against Plasmodium berghei infected in Swiss Webster mouse assessed as mouse survival rate at 100 mg/kg administered once daily via oral gavage for 4 consecutive days beginning 1 hr after infection measured on day 13 post infection relative to control; format: functional; in short: as §1
Plasmodium berghei [19] = assay: Antimalarial activity against Plasmodium berghei infected in Swiss Webster mouse assessed as mouse survival rate at 1 mg/kg administered once daily via oral gavage for 4 consecutive days beginning 1 hr after infection measured on day 7 post infection relative to control; format: functional; in short: as §1
Plasmodium berghei [20] = assay: Antimalarial activity against Plasmodium berghei infected in Swiss Webster mouse assessed as mouse survival rate at 100 mg/kg administered once daily via oral gavage for 4 consecutive days beginning 1 hr after infection measured on day 7 post infection relative to control; format: functional; in short: as §1
Plasmodium berghei [21] = assay: Antimalarial activity against Plasmodium berghei infected in Swiss Webster mouse assessed as mouse survival rate at 11 mg/kg administered once daily via oral gavage for 4 consecutive days beginning 1 hr after infection measured on day 7 post infection relative to control; format: functional; in short: as §2
Plasmodium berghei [22] = assay: Antimalarial activity against Plasmodium berghei infected in Swiss Webster mouse assessed as mouse survival rate at 33 mg/kg administered once daily via oral gavage for 4 consecutive days beginning 1 hr after infection measured on day 6 post infection relative to control; format: functional; in short: as §2
Plasmodium berghei [23] = assay: Antimalarial activity against Plasmodium berghei infected in Swiss Webster mouse assessed as mouse survival rate at 100 mg/kg administered once daily via oral gavage for 4 consecutive days beginning 1 hr after infection measured on day 12 post infection relative to control; format: functional; in short: as §1
Plasmodium berghei [24] = assay: Antimalarial activity against Plasmodium berghei infected in Swiss Webster mouse assessed as mouse survival rate at 3 mg/kg administered once daily via oral gavage for 4 consecutive days beginning 1 hr after infection measured on day 4 post infection relative to control; format: functional; in short: as §2
Plasmodium falciparum [25] = assay: Antimalarial activity against chloroquine-resistant Plasmodium falciparum W2 infected in human erythrocytes after 48 hrs by YOYO-1 dye based flow cytometric analysis; format: functional, cell-based; details: W2, 48 h
In short: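 P. falciparum W2 cultures were exposed to the compound for 48 h, with artemisinin and chloroquine as reference controls. IC50 was taken from two independent replicates.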

Plasmodium berghei [26] = assay: Antimalarial activity against Plasmodium berghei infected in Swiss Webster mouse assessed as mouse survival rate at 100 mg/kg administered once daily via oral gavage for 4 consecutive days beginning 1 hr after infection measured on day 10 post infection relative to control; format: functional; in short: as §1
Plasmodium berghei [27] = assay: Antimalarial activity against Plasmodium berghei infected in Swiss Webster mouse assessed as mouse survival rate at 100 mg/kg administered once daily via oral gavage for 4 consecutive days beginning 1 hr after infection measured on day 4 post infection relative to control; format: functional; in short: as §1
Plasmodium berghei [28] = assay: Antimalarial activity against Plasmodium berghei infected in Swiss Webster mouse assessed as mouse survival rate at 100 mg/kg administered once daily via oral gavage for 4 consecutive days beginning 1 hr after infection measured on day 6 post infection relative to control; format: functional; in short: as §1
Plasmodium berghei [29] = assay: Antimalarial activity against Plasmodium berghei infected in Swiss Webster mouse assessed as mouse survival rate at 3 mg/kg administered once daily via oral gavage for 4 consecutive days beginning 1 hr after infection measured on day 7 post infection relative to control; format: functional; in short: as §2
Plasmodium berghei [30] = assay: Antimalarial activity against Plasmodium berghei infected in Swiss Webster mouse assessed as mouse survival rate administered once daily via oral gavage for 4 consecutive days beginning 1 hr after infection measured on day 4 post infection; format: functional; in short: as §1
Plasmodium berghei [31] = assay: Antimalarial activity against Plasmodium berghei infected in Swiss Webster mouse assessed as mouse survival rate at 33 mg/kg administered once daily via oral gavage for 4 consecutive days beginning 1 hr after infection measured on day 7 post infection relative to control; format: functional; in short: as §2
Plasmodium berghei [32] = assay: Antimalarial activity against Plasmodium berghei infected in Swiss Webster mouse assessed as mouse survival rate at 11 mg/kg administered once daily via oral gavage for 4 consecutive days beginning 1 hr after infection measured on day 4 post infection relative to control; format: functional; in short: as §2

SMILES: Cc1c(Oc2cnc(C(=O)N[C@@H](CO)C(C)C)cn2)ccc2c1B(O)OC2
- survival at 100 mg/kg (Plasmodium berghei [1]): 40%
- survival at 33 mg/kg (Plasmodium berghei [2]): 80%
- survival at 1 mg/kg (Plasmodium berghei [3]): 100%
- survival at 3 mg/kg (Plasmodium berghei [4]): 100%
- survival at 3 mg/kg (Plasmodium berghei [5]): 100%
- survival at 100 mg/kg (Plasmodium berghei [6]): 100%
- survival at 33 mg/kg (Plasmodium berghei [7]): 100%
- survival at 33 mg/kg (Plasmodium berghei [8]): 0%
- survival at 1 mg/kg (Plasmodium berghei [9]): 100%
- survival at 1 mg/kg (Plasmodium berghei [10]): 100%
- survival at 11 mg/kg (Plasmodium berghei [11]): 100%
- survival at 11 mg/kg (Plasmodium berghei [12]): 100%
- IC50 (Plasmodium falciparum [13]): 466 nM
- survival at 100 mg/kg (Plasmodium berghei [14]): 40%
- survival at 100 mg/kg (Plasmodium berghei [15]): 100%
- survival at 100 mg/kg (Plasmodium berghei [16]): 100%
- survival at 33 mg/kg (Plasmodium berghei [17]): 100%
- survival at 100 mg/kg (Plasmodium berghei [18]): 40%
- survival at 1 mg/kg (Plasmodium berghei [19]): 0%
- survival at 100 mg/kg (Plasmodium berghei [20]): 100%
- survival at 11 mg/kg (Plasmodium berghei [21]): 0%
- survival at 33 mg/kg (Plasmodium berghei [22]): 100%
- survival at 100 mg/kg (Plasmodium berghei [23]): 40%
- survival at 3 mg/kg (Plasmodium berghei [24]): 100%
- IC50 (Plasmodium falciparum [25]): 149 nM
- survival at 100 mg/kg (Plasmodium berghei [26]): 40%
- survival at 100 mg/kg (Plasmodium berghei [27]): 100%
- survival at 100 mg/kg (Plasmodium berghei [28]): 100%
- survival at 3 mg/kg (Plasmodium berghei [29]): 0%
- ED90 (Plasmodium berghei [30]): 26.7 mg/kg
- survival at 33 mg/kg (Plasmodium berghei [31]): 80%
- survival at 11 mg/kg (Plasmodium berghei [32]): 100%
